Measurements published in ChEMBL document CHEMBL1122371, “Inhibition of renin by angiotensinogen peptide fragments containing the hydroxy amino acid residue 5-amino-3-hydroxy-7-methyloctanoic acid” (J Med Chem, 1983).

Assays:
Renin = target: T1, Renin (Homo sapiens, UniProt P00797); experiment: Inhibitory activity against human amniotic renin (competitive inhibition)
T1 sequence (P00797 whole entry): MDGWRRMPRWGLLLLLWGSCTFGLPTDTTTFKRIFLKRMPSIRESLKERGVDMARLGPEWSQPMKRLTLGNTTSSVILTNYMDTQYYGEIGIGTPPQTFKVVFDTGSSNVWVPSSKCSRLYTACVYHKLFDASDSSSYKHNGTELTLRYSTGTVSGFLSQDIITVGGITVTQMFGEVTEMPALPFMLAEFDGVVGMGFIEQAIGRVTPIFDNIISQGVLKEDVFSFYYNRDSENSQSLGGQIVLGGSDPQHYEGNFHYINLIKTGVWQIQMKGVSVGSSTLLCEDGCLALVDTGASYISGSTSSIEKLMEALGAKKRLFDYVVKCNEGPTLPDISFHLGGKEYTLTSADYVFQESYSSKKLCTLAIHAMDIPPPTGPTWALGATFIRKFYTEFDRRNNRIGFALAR
Procedure, shortened: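 Angiotensin I generation is reported as nmol/unit enzyme/min for hog kidney renin and nmol/mL/h for human amniotic renin. Points are means of three determinations. Lines are fitted by linear regression, and Ki is the −[I] at their intersection.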

Renin (Sus scrofa) = experiment: Inhibitory activity against hog kidney renin (Non-competitive inhibition)

Ki (Renin) | Ki (Renin (Sus scrofa)) | SMILES
95 µM | 170 µM | COC(=O)[C@H](Cc1ccccc1)NC(=O)[C@@H](NC(=O)CC(O)CC(N)CC(C)C)C(C)C (some centres undefined)
1600 µM | 1180 µM | COC(=O)[C@@H](Cc1ccccc1)NC(=O)[C@H](NC(=O)CC(O)CC(N)CC(C)C)C(C)C (some centres undefined)
